{"source": "ChEMBL document CHEMBL3259754", "about": "“Purine derivatives as potent Bruton's tyrosine kinase (BTK) inhibitors for autoimmune diseases” (Bioorg Med Chem Lett, 2014)", "key": {"[1]": {"target": "Tyrosine-protein kinase BTK (Homo sapiens, UniProt Q06187)", "sequence (Q06187 whole entry)": "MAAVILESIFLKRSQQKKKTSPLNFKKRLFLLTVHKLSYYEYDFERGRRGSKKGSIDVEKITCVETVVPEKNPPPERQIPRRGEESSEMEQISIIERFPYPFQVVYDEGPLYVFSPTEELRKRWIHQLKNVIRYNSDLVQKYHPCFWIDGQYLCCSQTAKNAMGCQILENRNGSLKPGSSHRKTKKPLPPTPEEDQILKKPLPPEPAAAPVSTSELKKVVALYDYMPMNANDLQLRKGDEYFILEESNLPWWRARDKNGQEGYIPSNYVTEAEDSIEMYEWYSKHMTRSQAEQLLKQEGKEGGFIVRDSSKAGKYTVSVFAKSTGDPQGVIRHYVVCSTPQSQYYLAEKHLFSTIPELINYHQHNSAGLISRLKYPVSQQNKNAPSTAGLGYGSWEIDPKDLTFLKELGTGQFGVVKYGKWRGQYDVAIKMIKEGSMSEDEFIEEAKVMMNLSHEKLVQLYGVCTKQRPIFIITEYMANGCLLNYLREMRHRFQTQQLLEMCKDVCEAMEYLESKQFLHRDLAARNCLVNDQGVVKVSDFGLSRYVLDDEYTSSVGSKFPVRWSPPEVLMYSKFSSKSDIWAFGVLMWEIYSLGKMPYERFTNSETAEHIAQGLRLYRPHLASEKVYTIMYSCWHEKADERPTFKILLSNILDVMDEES", "test": "Inhibition of full length human wild type his-tagged BTK expressed in Sf9 cells using biotinylated peptide as substrate after 1 hr by Fluorescence assay"}, "Liver microsome [2]": {"test_system": "Liver microsome", "test": "Stability in rat liver microsomes assessed as compound remaining", "type": "ADME"}, "[3]": {"test": "Permeability of the compound by PAMPA", "type": "physicochemical", "conditions": "read-out: permeability"}, "[4]": {"test": "Apparent permeability from basolateral to apical side of human Caco2 cells", "type": "ADME, cell-based", "conditions": "Caco-2"}, "[5]": {"test": "Aqueous solubility of the compound at pH 6", "type": "physicochemical"}, "[6]": {"test": "AUC (total) in CD1 mouse at 30 mg/kg, ip", "type": "ADME, organism-based", "set-up": "dose 30 mg/kg, route intraperitoneal", "conditions": "plasma", "summary_of_the_method": "(§1)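 Mouse PK: single 30 mg/kg dose given IP as a Methocel suspension. Cmax, total AUC and t1/2 were taken from plasma exposure after dosing.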"}, "[7]": {"test": "Cmax in CD1 mouse at 30 mg/kg, ip", "type": "ADME, organism-based", "set-up": "dose 30 mg/kg, route intraperitoneal", "conditions": "in vivo", "summary_of_the_method": "as §1"}, "Liver": {"test_system": "Liver", "test": "Stability in mouse liver microsomes assessed as compound remaining", "type": "ADME"}, "Liver microsome [8]": {"test_system": "Liver microsome", "test": "Stability in human liver microsomes assessed as compound remaining", "type": "ADME"}, "[9]": {"test": "Apparent permeability from apical to basolateral side of human Caco2 cells", "type": "ADME, cell-based", "conditions": "Caco-2"}, "[10]": {"test": "Half life in CD1 mouse at 30 mg/kg, ip", "type": "ADME, organism-based", "set-up": "dose 30 mg/kg, route intraperitoneal", "conditions": "in vivo", "summary_of_the_method": "as §1"}, "[11]": {"test": "Aqueous solubility of the compound at pH 1", "type": "physicochemical"}, "[12]": {"test": "Selectivity ratio of IC50 for ITK (unknown origin) to IC50 for full length human wild type his-tagged BTK expressed in Sf9 cells"}, "[13]": {"test": "Selectivity ratio of IC50 for JAK2 (unknown origin) to IC50 for full length human wild type his-tagged BTK expressed in Sf9 cells"}, "[14]": {"test": "Selectivity ratio of IC50 for Flt3 (unknown origin) to IC50 for full length human wild type his-tagged BTK expressed in Sf9 cells"}}}
{"molecule": "CC(C)(C)c1ccc(C(=O)Nc2cccc(-c3nccc(Nc4ccc(C(=O)N5CCOCC5)cc4)n3)c2)cc1", "values": [{"measurement": "IC50", "setting": "[1]", "result": "> 50", "unit": "µM"}]}
{"molecule": "CC(C)(C)c1ccc(C(=O)Nc2cccc(-c3nc(Nc4ccc(C(=O)N5CCOCC5)cc4)c4cccn4n3)c2)cc1", "values": [{"measurement": "IC50", "setting": "[1]", "result": "> 50", "unit": "µM"}]}
{"molecule": "Cn1cnc2c(Nc3ccc(C(=O)N4CCOCC4)cc3)nc(-c3cccc(NC(=O)c4ccc(C(C)(C)C)cc4)c3)cc21", "values": [{"measurement": "IC50", "setting": "[1]", "result": 0.15, "unit": "µM"}]}
{"molecule": "Cc1c(NC(=O)c2ccc(C(C)(C)C)cc2)cccc1-c1nc(Nc2ccc(C(=O)N3CCOCC3)cc2)c2nc[nH]c2n1", "values": [{"measurement": "Stability", "setting": "Liver microsome [2]", "result": 36, "unit": "%"}, {"measurement": "Papp", "setting": "[3]", "result": 40.3, "unit": "×10⁻⁶ cm/s"}, {"measurement": "Papp B→A", "setting": "[4]", "result": "< 1.5", "unit": "×10⁻⁶ cm/s"}, {"measurement": "solubility", "setting": "[5]", "result": "< 1", "unit": "µg/mL"}, {"measurement": "AUC", "setting": "[6]", "result": 32.5, "unit": "µM·h"}, {"measurement": "Cmax", "setting": "[7]", "result": 3.8, "unit": "µM"}, {"measurement": "Stability", "setting": "Liver", "result": 68, "unit": "%"}, {"measurement": "Stability", "setting": "Liver microsome [8]", "result": 14, "unit": "%"}, {"measurement": "Papp A→B", "setting": "[9]", "result": "< 1.5", "unit": "×10⁻⁶ cm/s"}, {"measurement": "half-life", "setting": "[10]", "result": 4.3, "unit": "h"}, {"measurement": "solubility", "setting": "[11]", "result": "< 1", "unit": "µg/mL"}]}
{"molecule": "Cc1c(NC(=O)c2ccc(C(C)(C)C)cc2)cccc1-c1nc(Nc2ccc(C(=O)N3CCOCC3)cc2)c2ncn(CCCc3ccccc3)c2n1", "values": [{"measurement": "Ratio IC50", "setting": "[12]", "result": 1}, {"measurement": "Ratio IC50", "setting": "[13]", "result": 1}, {"measurement": "Ratio IC50", "setting": "[14]", "result": 0.1}, {"measurement": "IC50", "setting": "[1]", "result": "> 50", "unit": "µM"}]}
